Shown are actives, neighbours in structure and some others; about 3% of the full set was active somewhere.
PfGluPho inh = PfG6PD enzyme inhibitors, primary screen, biochemical, fluorescence intensity, uHTS. glucose-6-phosphate dehydrogenase-6-phosphogluconolactonase (Plasmodium falciparum 3D7). PfGluPho enzyme, NADPH resazurin-diaphorase fluorescence. inhibition, % at 20 µM. actives 0.78% (n = 350,000). AID 504690, 2011;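 active = inhibition reaching at least a set limit at 20 µM in the primary screen, cut at about 59% in these data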;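 also: 0% = DMSO wells with substrate and 100% = DMSO wells lacking glucose-6-phosphate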
ABHD5-PLIN5 inh = ABHD5-PLIN5 interaction inhibitors, primary screen, cell lysate, split luciferase complementation, luminescence. Perilipin-5 (Homo sapiens) + 1-acylglycerol-3-phosphate O-acyltransferase ABHD5 (Homo …. Split G. princeps luciferase complementation, 4 h. inhibition, % at 4 µM. actives 0.78% (n = 360,000). AID 602281, 2012;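 active = inhibition above the mean inhibition across every tested compound plus 3 SD, cut at about 22% in these data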;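 also: 0% = DMSO only wells and the 100% control is not disclosed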
MC4R ag barr = MC4R agonists recruiting beta-arrestin, primary screen, cell-based, luminescence, agonist arm of biased-ligand search. Melanocortin receptor 4 (Homo sapiens), P32245. U2OS MC4R beta-arrestin complementation; percent of melanotan II response, DMSO zero. activation, % at 8.9 µM. actives 0.98% (n = 360,000). AID 540308, 2011;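 active = activation above a per-plate cutoff, the mean activation of sample wells on that plate plus 3 SD, cut at about 8% in these data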
MC4R antag cAMP = MC4R antagonists of cAMP signaling, primary screen, cell-based, TR-FRET, antagonist arm of biased-ligand search | Melanocortin receptor 4 (Homo sapiens), P32245 | MC4R-expressing cells, MTII-stimulated cAMP, LANCE TR-FRET | inhibition, % at 6.5 µM | actives 0.48% (n = 360,000);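 active = inhibition above its plate's cutoff, the mean of tested wells on that plate plus 3 SD, cut at about 29% in these data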;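 also: 0% = Melanotan II alone and 100% = Melanotan II plus saturating MCL0020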
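System – human MC4R-expressing U2OS cells · Also added – Melanotan II · Dosing – one concentration, 6.5 µM nominal · Timing – 30-min compound, 1-h challenge, 1-h detection, room temperature · Measured by – Eu-cAMP/anti-cAMP TR-FRET, emission 671 nm · Replicates – singlicate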
B2AR ag = beta2AR agonists driving receptor internalization, primary screen, cell-based, FAP fluorogen, flow cytometry. response, % (concentration not given with the values). AID 504454, 2011. Am2.2-beta2AR cells. actives 0.43% (n = 340,000);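 active = response above a set limit, near 3 SD of response in nonfluorescent compounds, cut at about 42% in these data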
Target sequence (P07550 whole entry, looked up): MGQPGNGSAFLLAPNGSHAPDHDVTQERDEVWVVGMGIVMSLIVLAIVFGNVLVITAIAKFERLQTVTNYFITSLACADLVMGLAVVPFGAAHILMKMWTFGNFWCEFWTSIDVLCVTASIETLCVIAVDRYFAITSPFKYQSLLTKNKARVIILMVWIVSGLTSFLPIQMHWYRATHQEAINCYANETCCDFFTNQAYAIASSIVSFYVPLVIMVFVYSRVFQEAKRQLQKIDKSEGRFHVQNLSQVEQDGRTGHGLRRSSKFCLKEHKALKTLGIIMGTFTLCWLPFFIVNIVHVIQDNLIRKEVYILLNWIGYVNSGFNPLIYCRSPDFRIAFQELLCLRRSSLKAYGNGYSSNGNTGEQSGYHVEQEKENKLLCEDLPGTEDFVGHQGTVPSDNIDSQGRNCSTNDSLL
Beta2AR ag CP1 = beta2AR agonists via receptor internalization, confirmation, cell-based, FAP fluorogen, flow cytometry, single point, cherry pick 1; shares compounds with B2AR ag; Am2.2-beta2AR cells, FAP surface receptor; hits give low values; percent response (surface receptor), % at 10 µM; actives 25% (n = 1,100);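 active = surface receptor percent response at or below 58%, roughly 3 SD from nonfluorescent compounds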
B2AR FAP counter = flagged in Am2.2 fluorescence counterscreen for beta-2AR agonists; shares compounds with B2AR ag; Am2.2 cells, FAP fluorogen flow cytometry; hits give low values; calls only at 10 µM; 1,100 tested, under 10 active;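 active = percent response below a set limit in fluorescence channel 1 and below 50% in channel 8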
Starred values were filed as active, the others as inactive; i = inactive; nt = not tested or not shown.

SMILES	PfGluPho inh	ABHD5-PLIN5 inh	MC4R ag barr	MC4R antag cAMP	B2AR ag	Beta2AR ag CP1	B2AR FAP counter
COc1ccc([C@H]2/C=C\CN(C(=O)c3ccccc3)[C@@H](C)C(=O)N2Cc2ccc(F)cc2)cc1	7	-6	-2	0	3	111	i
Cn1c(=S)c2[nH]c(SCCN3CCCC3)nc2n(C)c1=O	9	6	0	10	-3	115	i
COCCCn1c(=O)c2ccccc2n(Cc2cccc(C)c2)c1=O	10	0	-1	-1	0	nt	nt
COc1ccc(Cl)cc1C(=O)N1CCN(c2ccccn2)CC1	-22	-3	1	9	52*	124	i
COc1ccc(C)cc1S(=O)(=O)N(C)CC(=O)N1CCN(c2ccccc2)CC1	2	-9	-1	-3	-6	104	i
CC(C)CN(CC(C)C)S(=O)(=O)c1cc([N+](=O)[O-])ccc1N1CCCCCC1	23	-2	-1	-9	52*	64	i
O=C(Nc1ccc2nc(-c3ccco3)c(-c3ccco3)nc2c1)N1CCCCCC1	47	nt	nt	nt	nt	nt	nt
CCCCCCCCCS(=O)(=O)N/N=C/c1cccc([N+](=O)[O-])c1	-1	3	4	2	-2	nt	nt
Cc1ccc2nc(C)c(C(=O)NN=C3CCN(C)CC3)n2c1	4	2	-3	3	-7	nt	nt
Cc1cc(C)c(NC(=O)C2CCCN(S(=O)(=O)c3c(C)noc3/C=C/N(C)C)C2)c(C)c1 (centres undefined)	5	-2	-2	3	6	nt	nt
CCOc1cccc(C(=O)Nc2ccc3oc(-c4cccnc4)nc3c2)c1	-7	2	0	-7	7	103	i
CN(C)S(=O)(=O)c1cccc(NC(=O)c2ccc(N3CCOCC3)c([N+](=O)[O-])c2)c1	14	1	-1	7	45*	53*	i
O=C(Cc1ccccc1F)Nc1nc(-c2ccc(F)c(F)c2)cs1	27	-9	3	-1	5	nt	nt
O=C(Nc1ccc2nc(-c3cccnc3)[nH]c2c1)c1ccccc1F	31	4	1	2	-2	nt	nt
CCC1=NN(C(=O)C(=O)Nc2ccc(Br)cc2)C(O)(C(F)(F)F)C1 (centres undefined)	-4	21	-2	-4	14	nt	nt
COc1ccc(CNCCC(c2ccccc2)c2ccc3c(c2)OCO3)cc1 (centres undefined)	11	18	9.1*	0	21	82	i
CC(CC(=O)N1CCN(c2cccc(Cl)c2)CC1)S(=O)(=O)c1ccc2c(c1)NC(=O)CO2 (centres undefined)	-8	0	-3	6	2	nt	nt
COc1ccc(CNC(=O)CCCCCNc2nc(=S)[nH]c3ccccc23)cc1	-7	-1	0	10	129*	26*	i
CC12CCC(O)CC1=CCC1C2CCC2(C)C(c3ccn[nH]3)CCC12 (centres undefined)	-27	0	8	7	44*	67	i
COc1cc2cc(C(=O)N3CCN(Cc4ccc5c(c4)OCO5)CC3)c(=O)oc2cc1OC	-4	8	-1	0	1	nt	nt
CCN1CCN(c2ccc(NC(=O)c3ccc([N+](=O)[O-])o3)cc2Cl)CC1	36	0	-3	-6	63*	13*	i
CC1=C/C(=N\NC(=S)NCc2ccccc2)CC1	-9	-2	2	1	-2	102	i
